ChEMBL document CHEMBL3098029, “Studies on the synthetic and structural aspects of benzosuberones bearing 2, 4-thiazolidenone moiety as potential anti-cancer agents” (Eur J Med Chem, 2014)

Columns and labels:
HEK293 = assay: Cytotoxicity against HEK293 cells by MTT assay; assay type: cell-based; details: Homo sapiens
In short: (§1)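 Growth inhibition in 96-well plates, read by cell-mediated reduction of tetrazolium (MTT) to insoluble formazan, with doxorubicin as standard. Cell lines are A549 (alveolar adenocarcinoma, CCL-185), HeLa (cervical, CCL-2), MDA-MB-231 (breast, HTB26), MCF7 (breast, HTB22) and normal embryonic kidney HEK293. IC50 taken from plotted absorbance data, given as mean ± SD of three independent determinations.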

MCF7 = assay: Cytotoxicity against human MCF7 cells by MTT assay; assay type: functional, cell-based; in short: as §1
MDA-MB-231 = assay: Cytotoxicity against human MDA-MB-231 cells by MTT assay; assay type: functional, cell-based; in short: as §1
HeLa = assay: Cytotoxicity against human HeLa cells by MTT assay; assay type: functional, cell-based; in short: as §1
A549 = assay: Cytotoxicity against human A549 cells by MTT assay; assay type: functional, cell-based; in short: as §1

For `O=C(CN1C(=O)CSC1=O)c1ccccc1`, the IC50 (HEK293) was greater than 100 µM, the IC50 (MCF7) was greater than 100 µM and the IC50 (MDA-MB-231) was greater than 100 µM. For the same molecule, the IC50 (HeLa) was greater than 100 µM and the IC50 (A549) was 14.1 µM.
`O=C(CN1C(=O)S/C(=C\C2=C(Cl)c3ccccc3CCC2)C1=O)c1ccccc1` gave an IC50 (HEK293) greater than 100 µM, an IC50 (MCF7) of 5.31 µM and an IC50 (MDA-MB-231) of 13.3 µM. It also gave an IC50 (HeLa) of 2.98 µM and an IC50 (A549) of 4.89 µM.
`Cc1ccc(C(=O)CN2C(=O)S/C(=C\C3=C(Cl)c4ccccc4CCC3)C2=O)cc1` was tested, and the IC50 (HEK293) was greater than 100 µM, the IC50 (MCF7) was greater than 100 µM and the IC50 (MDA-MB-231) was 5.84 µM. It also gave an IC50 (HeLa) of 7.89 µM and an IC50 (A549) greater than 100 µM.
In the case of `COc1ccc(C(=O)CN2C(=O)S/C(=C\C3=C(Cl)c4ccccc4CCC3)C2=O)cc1`, the IC50 (HEK293) is reported as greater than 100 µM, the IC50 (MCF7) is reported as 8.95 µM and the IC50 (MDA-MB-231) is reported as greater than 100 µM. It also gave an IC50 (HeLa) greater than 100 µM and an IC50 (A549) of 5.44 µM.
`O=C(CN1C(=O)S/C(=C\C2=C(Cl)c3ccccc3CCC2)C1=O)c1ccc(Cl)cc1` gave an IC50 (HEK293) greater than 100 µM, an IC50 (MCF7) greater than 100 µM and an IC50 (MDA-MB-231) greater than 100 µM. It also gave an IC50 (HeLa) greater than 100 µM and an IC50 (A549) greater than 100 µM.
`O=C(CN1C(=O)S/C(=C\C2=C(Cl)c3ccccc3CCC2)C1=O)c1ccc(Br)cc1` showed an IC50 (HEK293) greater than 100 µM, an IC50 (MCF7) of 51.7 µM and an IC50 (MDA-MB-231) greater than 100 µM. For the same molecule, the IC50 (HeLa) was greater than 100 µM and the IC50 (A549) was 5.75 µM.
Molecule `Cc1cc2c(cc1C)C(Cl)=C(/C=C1\SC(=O)N(CC(=O)c3ccccc3)C1=O)CCC2` has an IC50 (HEK293) greater than 100 µM, an IC50 (MCF7) greater than 100 µM and an IC50 (MDA-MB-231) greater than 100 µM. It also gave an IC50 (HeLa) of 7.89 µM and an IC50 (A549) greater than 100 µM.
With `Cc1ccc(C(=O)CN2C(=O)S/C(=C\C3=C(Cl)c4cc(C)c(C)cc4CCC3)C2=O)cc1` the IC50 (HEK293) was greater than 100 µM, the IC50 (MCF7) was 1.91 µM and the IC50 (MDA-MB-231) was 13.4 µM. The IC50 (HeLa) was greater than 100 µM and the IC50 (A549) was greater than 100 µM.
`COc1ccc(C(=O)CN2C(=O)S/C(=C\C3=C(Cl)c4cc(C)c(C)cc4CCC3)C2=O)cc1` gave an IC50 (HEK293) greater than 100 µM, an IC50 (MCF7) greater than 100 µM and an IC50 (MDA-MB-231) of 7.89 µM. For the same molecule, the IC50 (HeLa) was 17.9 µM and the IC50 (A549) was greater than 100 µM.
In the case of `Cc1cc2c(cc1C)C(Cl)=C(/C=C1\SC(=O)N(CC(=O)c3ccc(Cl)cc3)C1=O)CCC2`, the IC50 (HEK293) is reported as greater than 100 µM, the IC50 (MCF7) is reported as 9.85 µM and the IC50 (MDA-MB-231) is reported as greater than 100 µM. It also gave an IC50 (HeLa) greater than 100 µM and an IC50 (A549) of 3.49 µM.
For `Cc1cc2c(cc1C)C(Cl)=C(/C=C1\SC(=O)N(CC(=O)c3ccc(Br)cc3)C1=O)CCC2`, the IC50 (HEK293) was greater than 100 µM, the IC50 (MCF7) was 36.8 µM and the IC50 (MDA-MB-231) was greater than 100 µM. For the same molecule, the IC50 (HeLa) was greater than 100 µM and the IC50 (A549) was 9.69 µM.
`Cc1ccc(C(=O)CN2C(=O)CSC2=O)cc1` gave an IC50 (HEK293) greater than 100 µM, an IC50 (MCF7) greater than 100 µM and an IC50 (MDA-MB-231) greater than 100 µM. The IC50 (HeLa) was greater than 100 µM and the IC50 (A549) was 17 µM.
With `COc1ccc(C(=O)CN2C(=O)CSC2=O)cc1` the IC50 (HEK293) was greater than 100 µM, the IC50 (MCF7) was greater than 100 µM and the IC50 (MDA-MB-231) was greater than 100 µM. For the same molecule, the IC50 (HeLa) was greater than 100 µM and the IC50 (A549) was greater than 100 µM.
`O=C(CN1C(=O)CSC1=O)c1ccc(Cl)cc1` gave an IC50 (HEK293) of 14 µM, an IC50 (MCF7) greater than 100 µM and an IC50 (MDA-MB-231) greater than 100 µM. The IC50 (HeLa) was greater than 100 µM and the IC50 (A549) was greater than 100 µM.
`O=C(CN1C(=O)CSC1=O)c1ccc(Br)cc1` showed an IC50 (HEK293) greater than 100 µM, an IC50 (MCF7) greater than 100 µM and an IC50 (MDA-MB-231) greater than 100 µM. It also gave an IC50 (HeLa) greater than 100 µM and an IC50 (A549) of 22.7 µM.
`O=C1NC(=O)/C(=C/C2=C(Cl)c3ccccc3CCC2)S1` was tested, and the IC50 (HEK293) was greater than 100 µM, the IC50 (MCF7) was greater than 100 µM and the IC50 (MDA-MB-231) was greater than 100 µM. The IC50 (HeLa) was greater than 100 µM and the IC50 (A549) was greater than 100 µM.
In the case of `Cc1cc2c(cc1C)C(Cl)=C(/C=C1\SC(=O)NC1=O)CCC2`, the IC50 (HEK293) is reported as greater than 100 µM, the IC50 (MCF7) is reported as greater than 100 µM and the IC50 (MDA-MB-231) is reported as 5.79 µM. The IC50 (HeLa) was 5.89 µM and the IC50 (A549) was 5.39 µM.
`COc1cccc2c1C(=O)c1c(O)c3c(c(O)c1C2=O)C[C@@](O)(C(=O)CO)C[C@@H]3O[C@H]1C[C@H](N)[C@H](O)[C@H](C)O1` [DOXORUBICIN] showed an IC50 (HEK293) greater than 100 µM.
